PAFAH1B3 FP inh – PAFAH1B3 enzyme inhibitors, primary screen, biochemical, fluorescence polarization, human | Platelet-activating factor acetylhydrolase IB subunit alpha1 (Homo sapiens), Q15102 | recombinant PAFAH1B3, FP-rhodamine probe | inhibition, % at 3.39 µM | 340,000 tested, 0.28% active | AID 492972, 2010;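 active = inhibition above the screen-wide average of all tested compounds plus 3 SD, cut at about 25% in these data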;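 also: 0% = enzyme with DMSO only and 100% = wells lacking PAFAH1B3 protein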
Target sequence (Q15102 whole entry, looked up): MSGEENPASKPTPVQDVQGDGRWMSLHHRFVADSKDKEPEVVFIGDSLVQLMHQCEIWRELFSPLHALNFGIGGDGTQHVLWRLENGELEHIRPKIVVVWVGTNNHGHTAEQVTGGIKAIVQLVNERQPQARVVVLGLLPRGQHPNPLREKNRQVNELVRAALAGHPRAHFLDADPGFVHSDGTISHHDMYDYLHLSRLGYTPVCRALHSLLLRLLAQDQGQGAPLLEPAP
PAFAH1B2 FP inh – PAFAH1B2 enzyme inhibitors, primary screen, biochemical, fluorescence polarization, human. recombinant PAFAH1B2, FP-rhodamine activity probe. inhibition, % at 3.39 µM. Platelet-activating factor acetylhydrolase IB subunit alpha2 (Homo sapiens), P68402. AID 492953, 2010. 340,000 tested, 1.2% active;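 active = inhibition above the mean of all tested compounds plus 3 SD, cut at about 24% in these data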;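 also: 0% = enzyme with DMSO and 100% = wells lacking PAFAH1B2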
Target sequence (P68402 whole entry, looked up): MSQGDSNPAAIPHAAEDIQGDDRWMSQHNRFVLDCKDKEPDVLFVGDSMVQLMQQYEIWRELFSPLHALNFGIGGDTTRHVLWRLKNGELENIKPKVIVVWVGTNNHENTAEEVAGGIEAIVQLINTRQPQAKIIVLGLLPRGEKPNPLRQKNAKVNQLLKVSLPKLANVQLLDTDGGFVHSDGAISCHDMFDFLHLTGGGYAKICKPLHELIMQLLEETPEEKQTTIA
PAFAH2 inh – PAFAH2 enzyme inhibitors, primary screen, biochemical, fluorescence polarization, human; Platelet-activating factor acetylhydrolase 2, cytoplasmic (Homo sapiens), Q99487; 340,000 tested, 0.99% active; inhibition, % at 3.39 µM; recombinant PAFAH2, FP-rhodamine activity probe;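 active = inhibition above the mean over all tested compounds plus 3 SD, cut at about 30% in these data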;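 also: inhibitors block probe labeling of enzyme so polarization drops; 0% = enzyme with DMSO and 100% = wells lacking PAFAH2 protein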
pPAFAH FP inh – pPAFAH enzyme inhibitors, primary screen, biochemical, fluorescence polarization, human; Platelet-activating factor acetylhydrolase (Homo sapiens), Q13093; recombinant pPAFAH, FP-rhodamine probe fluorescence polarization; inhibition, % at 3.39 µM; 330,000 tested, 1.5% active; AID 463082, 2010;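 active = inhibition above the mean inhibition across the screen plus 3 SD, cut at about 25% in these data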;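 also: inhibitors block binding of the rhodamine activity-based probe so polarization drops; 0% = enzyme with DMSO and 100% = wells lacking pPAFAH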
RBBP9 inh – human RBBP9 inhibitors, primary screen, biochemical, fluorescence polarization, FP-Rh probe, HTS. 220,000 tested, 0.2% active. Serine hydrolase RBBP9 (Homo sapiens), O75884. inhibition, % at 7.94 µM. recombinant RBBP9;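 active = inhibition above the campaign mean of all tested compounds plus 3 SD, cut at about 14% in these data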;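 also: plate controls were DMSO wells with RBBP9 for no effect and wells lacking RBBP9 protein for full effect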
Target sequence (O75884 whole entry, looked up): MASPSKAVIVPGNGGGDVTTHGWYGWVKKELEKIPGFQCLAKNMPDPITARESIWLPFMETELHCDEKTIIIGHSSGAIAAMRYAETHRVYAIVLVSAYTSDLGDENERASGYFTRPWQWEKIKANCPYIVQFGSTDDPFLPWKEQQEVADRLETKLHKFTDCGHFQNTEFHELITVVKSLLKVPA
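Test system – recombinant human RBBP9 · Input – RBBP9 2.5 µM in dispensing solution, pre-mixing · Medium – Tris buffer pH 8.0, NaCl, Pluronic · Schedule – preincubation 30 min plus labeling 45 min at 25 °C · Measured by – fluorescence polarization · Measure – % inhibition · Controls – DMSO and no-protein wells · Replicates – one well per compound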
PAFAH2 confirm – PAFAH2 enzyme inhibitors, confirmation, biochemical, fluorescence polarization, human; shares compounds with PAFAH2 inh; inhibition, % at 3.39 µM; AID 493030, 2011; recombinant PAFAH2, FP-rhodamine activity probe; 2,300 tested, 65% active;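 active = mean inhibition over three repeats above a set limit taken from the earlier primary screen, cut at about 30% in these data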;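 also: inhibitor blocks binding of rhodamine activity probe so polarization falls; 0% = enzyme with DMSO and 100% = wells lacking PAFAH2 protein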
Numbers without * were called inactive; / = no result given. Rows were chosen to be rich in hits. Some 2.7% of all compounds tested hit in one or more screens of this group.

SMILES	PAFAH1B3 FP inh	PAFAH1B2 FP inh	PAFAH2 inh	pPAFAH FP inh	RBBP9 inh	PAFAH2 confirm
COc1cccc(NC(=O)C(C)Sc2nnc(C3CC3)n2C2CC2)c1 (stereo not given)	3.5	6.0	3.2	-1.1	/	/
CC(C)(C)N=C1NN=C(c2ccc(S(=O)(=O)N3CCCCC3)cc2)CS1	5.5	3.7	-2.3	7.1	/	/
CSc1nc(NCc2ccco2)c2sc3nc(C(C)C)c4c(c3c2n1)CC(C)(C)OC4	4.5	3.2	-3.2	1.8	-5.6	/
COc1ccc(Cn2c(SCC(=O)NCc3ccco3)nc3ccsc3c2=O)cc1	-4.4	3.8	3.6	-5.1	-1.1	/
COc1ccc2oc(C(=O)OCC(=O)NC3(C#N)CCCC3)c(C)c2c1	1.9	-2.6	52.8*	7.7	/	38.5*
NC(=O)C1CCN(C(=O)C2CCN(C(=O)Nc3ccccc3)CC2)CC1	5.9	2.1	2.8	/	/	/
O=C(COC(=O)c1ccco1)NC1CCCCC1	-1.4	-5.3	79.8*	10.1	1.4	67.9*
Nc1ccccc1C(=O)N1O[C@@H]2C=C[C@H]1C2	1.3	-1.6	-0.9	2.6	/	/
CCCn1nc(C(=O)Nc2cccc(C(=O)OC)c2)c2ccccc2c1=O	1.2	4.3	-0.2	-1.7	2.4	/
Cc1ccc(Cl)cc1NC(=O)COC(=O)c1ccc(CN2CCCC2=O)cc1	4.9	-0.3	59.9*	4.0	/	43.0*
O=C(Nc1ccc(C(=O)N2CCOCC2)cc1)c1cc(-c2cccnc2)nc2ccc(Cl)cc12	2.9	-1.4	4.7	0.5	-1.9	/
O=C(COC(=O)c1ccc(O)cc1)Nc1ccccc1-c1ccccc1	9.4	6.7	46.3*	5.7	2.2	38.7*
COc1cccc(C(C(=O)NC2CCCC2)N(C(=O)c2ccco2)c2ccccc2)c1OC (stereo not given)	-5.6	-0.9	8.9	-0.5	/	/
COc1ccc(C(=O)O/N=C(/C)c2cccs2)cc1	5.3	1.9	64.2*	20.3	2.8	55.0*
CCC(=O)C1CCCN(C(=O)c2ccc(OC3CCN(C(=O)CCOC)CC3)cc2)C1 (stereo not given)	-0.4	1.3	3.5	3.9	/	/
O=C1OC(c2ccc3c(c2)OCO3)N(C(=O)c2ccc(Cl)c(Cl)c2)c2ccccc21 (stereo not given)	0.3	4.6	47.8*	-11.4	4.3	47.0*
CN(C)S(=O)(=O)c1cccc(C(=O)OCC(=O)Nc2ccccc2OC(F)F)c1	4.0	5.1	33.0*	11.4	-9.5	25.2
N/C(CC(=O)Nc1ccc(F)cc1F)=N\OC(=O)c1cccs1	4.0	7.0	40.8*	4.3	0.8	25.7
CCOc1ccc(S(=O)(=O)/N=C(/Nc2ccc(S(N)(=O)=O)cc2)c2ccccc2)cc1	9.3	6.7	44.5*	4.1	/	23.2
O=C(Nc1ccccc1)c1ccccc1NS(=O)(=O)c1ccc(Cl)s1	2.8	20.5	70.7*	6.9	-3.1	75.2*
CC(C)c1ccc(NC(=O)COC(=O)C2CC3C=CC2C3)cc1 (stereo not given)	-0.7	2.3	44.3*	23.9	/	23.9
O=C(COC(=O)c1ccc(Cl)cc1)NC1CCCCCC1	4.5	4.2	78.0*	8.9	/	78.8*
CSc1ccccc1C(=O)C1CCCN(Cc2c(C)n(C)n(-c3ccccc3)c2=O)C1 (stereo not given)	2.1	5.1	4.8	3.6	-1.7	/
CC(C)(CC(=O)O)CC(=O)Nc1ccc(Oc2ccc(C(C)(C)C)cc2)nc1	/	/	/	3.6	4.6	/
Cc1c(Cl)cccc1NC(=O)COC(=O)c1ccc(CN2CCCC2=O)cc1	6.6	-0.1	76.0*	7.3	/	67.4*
SMILES	PAFAH1B3 FP inh	PAFAH1B2 FP inh	PAFAH2 inh	pPAFAH FP inh	RBBP9 inh	PAFAH2 confirm
O=C(NC(=S)NNC(=O)c1ccccc1O)c1cccs1	14.7	4.5	45.4*	13.3	/	36.2*
Oc1ccccc1/C=N/NC(=S)NC1CC2C=CC1C2 (stereo not given)	11.5	9.2	57.2*	19.6	1.8	29.6
Cc1cccc(NC(=O)CN2C(=O)N/C(=C/c3ccc(C)o3)C2=O)c1	6.0	2.2	-1.1	10.0	-2.0	/
O=C(COC(=O)c1ccc(-c2ccccc2)cc1)Nc1ccccc1-c1ccccc1	3.4	0.8	12.1	1.8	-5.0	/
O=S(=O)(NC1CCCCC1)c1ccc(N2CCOCC2)nc1	5.2	5.2	4.7	1.7	-3.0	/
O=C(COC(=O)c1ccc(CO)cc1)Nc1ccc2ccccc2c1	-1.2	-0.2	80.5*	-5.5	/	71.4*
COc1ccc(COn2nnc3ccc(S(=O)(=O)N4CCOCC4)cc32)cc1F	7.5	0.3	4.7	2.1	/	/
Cc1ccccc1-c1nc2sc(C)c(C)c2c(=O)o1	4.3	-3.3	68.4*	0.1	/	54.1*
Cc1cccc(OCC(=O)NCCCNC(=O)c2ccncc2)c1	-2.4	-0.4	1.5	-1.1	/	/
COc1ccc(C(=O)NNS(=O)(=O)c2ccccc2)cc1OC	12.2	2.4	-5.4	1.8	/	/
Cc1noc(C)c1COc1ccc(C(=O)OCC(=O)OC(C)(C)C)cc1	8.2	1.2	32.4*	8.6	0.6	29.5
CC(=O)Nc1cccc(C(=O)NCCc2ccco2)c1	5.5	5.3	-1.1	2.0	/	/
CCOc1ccccc1N1CC(C(=O)N2CCOCC2)CC1=O (stereo not given)	2.5	-1.1	-0.8	3.9	/	/
COc1ccccc1CNS(=O)(=O)c1ccc(-c2cnc(C3CC3)o2)cc1	6.9	2.5	1.5	-8.2	/	/
CC1=C(C(=O)OC2CCCCC2)C(c2ccccc2)NC(=O)N1 (stereo not given)	8.8	13.9	-6.2	3.9	/	/
Cc1cc(O)c(/C=N/Nc2cccc(Cl)c2)c(=O)o1	6.0	0.9	38.2*	4.0	-2.0	30.4*
Cc1ccn(C(=O)c2ccc(NC(=O)C3CCCCC3)cc2)n1	10.7	-2.7	33.1*	7.1	-5.2	45.5*
CC(=O)C1=C(C)Nc2ncnn2C1c1ccccc1 (stereo not given)	1.6	-0.5	-3.4	/	/	/
CC(=O)c1cccc(NC(=O)COC(=O)c2ccc3c(c2)OCO3)c1	-2.6	-3.7	74.4*	0.6	/	70.7*
COc1ccc(CCNC(=O)COC(=O)c2ccc(N3CCCC3=O)cc2)cc1	3.4	7.7	55.6*	1.8	-11.6	39.7*
CC(=O)OCC1=C(C(=O)O)N2C(=O)[C@@H](NC(=O)Cc3cccs3)[C@H]2SC1	5.3	5.2	39.1*	15.7	-6.1	23.7
CCOc1ccc(N(CC(=O)Nc2cccc(C)c2)S(C)(=O)=O)cc1	9.1	2.7	-5.4	0.3	/	/
Cc1sc2nc(-c3ccco3)oc(=O)c2c1C	11.1	0.3	61.6*	-1.6	-2.2	47.3*

From PubChem BioAssay
